Results on 7 molecules are retold here after article PMC10245921 (bioRxiv, 2023).

The labels stand for the following.
B1: FITC-conjugated CD44 peptide (SRRRCGQKKKLVINSGNGAVEDYK-FITC) (peptide)
peptide: SRRRCGQKKKLVINSGNGAVEDYK(FITC)
B2: FERM domain of human MSN (1–345) L281R, 6His tag cleaved (domain or fragment)
chain: MPKTISVRVTTMDAELEFAIQPNTTGKQLFDQVVKTIGLREVWFFGLQYQDTKGFSTWLKLNKKVTAQDVRKESPLLFKFRAKFYPEDVSEELIQDITQRLFFLQVKEGILNDDIYCPPETAVLLASYAVQSKYGDFNKEVHKSGYLAGDKLLPQRVLEQHKLNKDQWEERIQVWHEEHRGMLREDAVLEYLKIAQDLEMYGVNYFSIKNKKGSELWLGVDALGLNIYEQNDRLTPKIGFPWSEIRNISFNDKKFVIKPIDKKAPDFVFYAPRLRINKRIRALCMGNHELYMRRRKPDTIEVQQMKAQAREEKHQKQMERAMLENEKKKREMAEKEKEKIEREKE
B3: FERM domain of human MSN (1–345) H288A, 6His tag cleaved (domain or fragment)
chain: B2 chain with R281L, H288A

The target of one data set is MSN–CD44 interaction (Homo sapiens, UniProt P26038). Nature of the data set: MSN–CD44 TR-FRET assay. The format is binding. Particulars: for IC50: IC50, confirmatory TR-FRET dose response, Fig. 4D, primary hits; for increase in potency relative to compound 2: MSN–CD44 TR-FRET.
MSN–CD44 interaction, sequence (P26038 1-345): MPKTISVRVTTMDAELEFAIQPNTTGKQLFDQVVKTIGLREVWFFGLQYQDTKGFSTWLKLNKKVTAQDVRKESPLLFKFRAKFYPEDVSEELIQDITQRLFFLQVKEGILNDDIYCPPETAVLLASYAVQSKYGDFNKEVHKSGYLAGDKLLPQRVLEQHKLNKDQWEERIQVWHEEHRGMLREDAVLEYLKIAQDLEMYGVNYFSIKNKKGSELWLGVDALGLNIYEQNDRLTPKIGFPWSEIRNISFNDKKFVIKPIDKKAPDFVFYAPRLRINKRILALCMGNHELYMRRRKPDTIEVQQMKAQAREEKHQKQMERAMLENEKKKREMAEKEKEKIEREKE
A further data set concerns the target MSN (Homo sapiens, UniProt P26038). The experiment in a line: Thermal shift assay of MSN with compounds. The data set is classed as binding. The conditions noted are these: two experiments. The method, boiled down: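 Precipitate is removed by centrifugation, then the mix is incubated 30 min at RT. Sypro Orange is added at 20x and the sample ramped 25→95 °C at 1 °C/min. Tm comes from a Boltzmann fit; ΔTm versus DMSO is averaged over two experiments.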

The target in data set [1] is GST-tagged MSN and Flag-tagged CD44 (Homo sapiens, UniProt P26038). The experiment in a line: GST-pull down assay in cell lysates. The format is binding. The conditions noted are these: full length proteins in cell lysates. The method, boiled down:
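HEK293 cells co-express full-length GST-MSN and Venus-Flag-CD44; Venus marks CD44 expression. Lysates are diluted in 10 mM HEPES pH 7.5, 150 mM NaCl, 0.25% Triton X-100 with protease and phosphatase inhibitors. They are dose-treated with test compound in DMSO, rotating 1 h at 4 °C, then captured on GST resin for 1.5 h at 4 °C and washed three times. SDS-PAGE and immunoblotting detect Flag (CD44) and GST (MSN). Two experiments.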

The target in data set [2] is LgBiT-MSN(T588D) and SmBit-CD44 (Homo sapiens, UniProt P26038, T558D). The experiment in a line: NanoBiT split luciferase assay in live cells. The format is cell-based. The method, boiled down: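 HEK293T cells (DMEM, 10% FBS, penicillin/streptomycin, 37 °C, 5% CO2) are seeded at 6000 cells/well. Next day they are transfected with CD44-SmBiT (C-terminal) and LgBiT-MSN(T558D) (N-terminal) plasmids, 20 ng and 5 ng, using Fugene HD; LgBiT-MSN(T558A) is the negative control. After 18 h, 2-fold dilutions of test compound (6.25–0.098 μM, DMSO) are added for 3 h. Nano-Glo Live Cell Reagent is added for 20 min at 37 °C, then luminescence is read. Two independent experiments.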
LgBiT-MSN(T588D) and SmBit-CD44, sequence (P26038 whole entry T558D): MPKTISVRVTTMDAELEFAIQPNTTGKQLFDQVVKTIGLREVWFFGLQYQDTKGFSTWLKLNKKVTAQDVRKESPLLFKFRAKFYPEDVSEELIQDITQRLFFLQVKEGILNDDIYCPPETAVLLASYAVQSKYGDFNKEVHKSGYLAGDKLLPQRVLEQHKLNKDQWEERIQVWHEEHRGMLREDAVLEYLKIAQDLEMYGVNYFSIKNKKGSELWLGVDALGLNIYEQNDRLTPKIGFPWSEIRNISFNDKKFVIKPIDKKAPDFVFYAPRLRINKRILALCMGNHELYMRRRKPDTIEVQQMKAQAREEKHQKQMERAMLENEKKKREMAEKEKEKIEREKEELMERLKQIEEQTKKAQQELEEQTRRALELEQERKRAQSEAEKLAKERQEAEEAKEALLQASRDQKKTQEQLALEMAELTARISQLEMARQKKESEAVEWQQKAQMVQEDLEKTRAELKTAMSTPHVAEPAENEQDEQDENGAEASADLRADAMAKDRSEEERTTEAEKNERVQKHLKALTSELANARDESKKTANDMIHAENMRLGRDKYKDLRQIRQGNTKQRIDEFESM

Another data set addresses MSN FERM domain (Homo sapiens, UniProt P26038). The experiment in a line: Surface plasmon resonance. The format is binding. The method, boiled down: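 MSN FERM domain is amine-coupled to a CM5 chip in acetate pH 4, to 4000 RU. Multi-cycle kinetics use test compound at 0.5–8 μM. KD comes from a 1:1 binding model fit.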
A general note: Surface plasmon resonance follows binding to a sensor surface in real time, without labels.

Data set [3] in a line: Solubility by nephelometry. The format is physicochemical.
A further data set has as its target SYK-FCER1G (Homo sapiens, UniProt P43405). Nature of the data set: SYK TR-FRET counter screen. The data set is classed as binding.
Data set [4] has as its target FERM domain of human MSN (residues 1–345), wild type, 6His tag cleaved (human, UniProt P26038 1-345). The experiment in a line: FRET or BRET.
In data set [5] the target is 6His-tagged FERM domain of human MSN (residues 1–345), wild type (human, UniProt P26038 1-345). The experiment in a line: FRET or BRET.
For data set [6], the target named is B1. Nature of the data set: FRET or BRET.
[7] abbreviates: IC50, CD44–MSN interaction in live cells (approximate), NanoBiT, live cells.

Substitutions are numbered along the chain they refer to. Names may count otherwise. “And” between values parts separate entries of the source, which are not always exact repeats. Identical values can stand only once. Where no end group is shown, it is not given here. The star is where a group is joined. FITC = O=C1OC2(c3ccc(O)cc3Oc3cc(O)ccc32)c2ccc(NC(=S)*)cc21

MSN, sequence (P26038 1-345): as the sequence (P26038 1-345) above
GST-tagged MSN and Flag-tagged CD44, sequence (P26038 whole entry): as the sequence (P26038 whole entry T558D) above, with D558T counted along it
MSN FERM domain, sequence (P26038 1-345): as the sequence (P26038 1-345) above

What is called IC50 is the point on the concentration scale where inhibition reaches its midpoint. A high value points to lower potency. By Kd is commonly meant the free concentration of one partner at which half of the binding sites on the other are occupied at equilibrium, for simple one-to-one binding. Lower therefore signals higher affinity. On to `Nc1ccc(C(=O)Nc2ccc(-c3nc4ccc(NC(=O)c5ccc(N)cc5)cc4s3)cc2)cc1.O=C(O)C(F)(F)F.O=C(O)C(F)(F)F` [Compound 1, 4-amino-N-(4-(6-(4-aminobenzamido)benzo[d]thiazol-2-yl)phenyl)benzamide bis(2,2,2-trifluoroacetate)], for which the half-inhibitory concentration (IC50) at MSN–CD44 interaction was 5000 to 20000 nM; in [2] (setting [7]) it was approximately 600 nM; in [2] (IC50, NanoBiT bioluminescence assay, HEK293 cells, 2 independent experiments), 570 nM and 690 nM. Moreover, the “av. ΔTm of MSN compared to DMSO alone” value at MSN (at 20 μM) is 1–2 °C. Besides, the “activity in GST-pulldown assay” value in data set [1] is reported as “active”. The molecule also showed a Kd on MSN FERM domain of 4200 nM.
For `COc1ccccc1C(=O)Nc1ccc(-c2nc3ccccc3[nH]2)cc1` [Compound 2, N-(4-(1H-benzo[d]imidazol-2-yl)phenyl)-2-methoxybenzamide], the IC50 against MSN–CD44 interaction is 5000 to 20000 nM; in [2] (setting [7]), approximately 200 nM. Moreover, the “av. ΔTm of MSN compared to DMSO alone” value on MSN (at 20 μM) is 1–2 °C. Also, in [1], the “activity in GST-pulldown assay” value was “active”. In addition, the “solubility in aqueous/PBS buffer” value in data set [3] is “low solubility”. For the same molecule, the dissociation constant (Kd) at MSN FERM domain was found to be 700 nM.
On to `COc1ccc(C(=O)Nc2ccc(-c3nc4ccccc4[nH]3)cc2)c(OC)c1` [Compound 2a, N-(4-(1H-benzo[d]imidazol-2-yl)phenyl)-2,4-dimethoxybenzamide], for which, on MSN–CD44 interaction, the “increase in potency relative to compound 2” value is 8 fold. Also, the “av. ΔTm of MSN compared to DMSO alone” value at MSN (at 50 μM) worked out at 1.3 °C. Also, the “activity in GST-pulldown assay” value in data set [1] was “able to inhibit”. The “solubility in aqueous/PBS buffer” value in data set [3] is given as “improved solubility”. The “activity in the counter screen” value on SYK-FCER1G was “no activity”.
Consider `O=C(Nc1ccc(-c2nc3ccccc3[nH]2)cc1)c1cccc(Cl)c1` [Compound 2b, N-(4-(1H-benzo[d]imidazol-2-yl)phenyl)-3-chlorobenzamide], for which the “increase in potency relative to compound 2” value on MSN–CD44 interaction is 2 fold. For the same molecule, the “av. ΔTm of MSN compared to DMSO alone” value at MSN (at 50 μM) stood at 1.2 °C. In addition, the “activity in GST-pulldown assay” value in data set [1] is given as “able to inhibit”. Also, the “solubility in aqueous/PBS buffer” value in data set [3] is “improved solubility”. Besides, the “activity in the counter screen” value at SYK-FCER1G was “no activity”.
Turning to B1, the binding result in [4] and in data set [5] was “binds” in each case.
As to B2, in data set [6], the “fold higher concentration than wild type needed to inhibit” value is 10 fold.
On the same count and under the same terms, the figure for B3 is 10 fold.
